This is one part of a sample in which hits are shown more often than they occur.
PfG6PD inh = PfG6PD (Plasmodium falciparum) enzyme inhibition; PfGluPho enzyme, NADPH resazurin-diaphorase fluorescence; 0.78% of 350,000 active; AID 504690; inhibition, % at 20 µM;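 active = inhibition reaching at least a set limit at 20 µM in the primary screen, cut at about 59% in these data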;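 also: 0% = DMSO wells with substrate and 100% = DMSO wells lacking glucose-6-phosphate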
Diaphorase inh = inhibits diaphorase or chemically oxidizes, flagging diaphorase assay artifacts; diaphorase resazurin-to-resorufin fluorescence, NADH, 16 min; bacterial (C. kluyveri) enzyme, not human; inhibition, % at 20 µM; 0.69% of 190,000 active; AID 1217;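 active = primary screen inhibition at 20 µM above a set limit, cut at about 50% in these data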;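 also: plate controls were DMSO with full reaction for no effect and wells lacking NADH for full effect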
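Benchmarks: positive control wells lacking NADH, neutral wells with DMSO only. System: bacterial diaphorase enzyme (C. kluyveri). Input: 0.14 U/mL diaphorase, enzyme working solution. Detection: resorufin fluorescence, excitation 544 nm, emission 590 nm. Times: 16-min room-temperature incubation before reading.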
Diaph act CS = diaphorase activation or chemical reduction counter-screen | Diaphorase/resazurin coupled assay, resorufin fluorescence, 16 min; stronger effect = higher value; 1 = vehicle wells, 0 = NADH-free wells | AID 1229 | activation factor at 20 µM | 0.005% of 190,000 active;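 active = diaphorase activity raised at least twofold by the compound at 20 µM; inactive = activation factor below 2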
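Material: Purified diaphorase enzyme from Clostridium kluyveri | Buffer or medium: 50 mM HEPES pH 7.4 with 4.542 mM MgCl2, 0.005% Tween 20 | Times: 16 min enzyme reaction, ambient temperature | Signal: Red resorufin fluorescence at 544/590 nm excitation/emission | Measure: Increased resorufin signal from activators or reducing compounds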
G6PDH CS = inhibits Leuconostoc G6PDH, flagging false hits in G6PDH-based assays; Purified L. mesenteroides G6PDH, diaphorase/resazurin coupled fluorescence, 45 min; inhibition, % at 5 µM; 0.12% of 200,000 active; AID 1020
Lmaj promast = Leishmania major promastigote growth inhibition. Leishmania major promastigotes, resazurin fluorescence viability. AID 1063. 9% of 200,000 active. inhibition, % at 10 µM;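 also: promastigotes grown with compound for 44 hours at 28 °C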
DTT redox prof = compounds producing H2O2 with reducing agent – biochemical, NIH compound library profiling, artefact control for MLSCN library redox annotation, primary screen | 0.03% of 200,000 active | activation, % at 10 µM | AID 878 | DTT-dependent redox cycling H2O2, phenol red/HRP absorbance; 100% = 100 µM peroxide control, 0% = buffer;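 active = activation of at least 50% relative to the plate's high and low controls in the primary single-dose screen; inactive = activation below 50%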;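 also: compound incubated with DTT at 0.8 mM final as the reducing agent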
* hit, by the source's call; . = not tested or not shown. Rule as the data show it, unless noted: active = inhibition above about 50%; inactive = the rest.

SMILES	PfG6PD inh	Diaphorase inh	Diaph act CS	G6PDH CS	Lmaj promast	DTT redox prof
CCC(C)NC(=O)C1CCN(S(=O)(=O)c2cc([N+](=O)[O-])ccc2Cl)CC1 (stereo not given)	5	.	.	.	.	.
CC(C)(C)NC(=O)C(c1ccccc1)N(C(=O)CNC(=O)c1cccs1)c1cccnc1 (stereo not given)	0	.	.	.	.	.
CNCCCOc1cccc(Oc2ccccc2)c1	4	2	1	10	99*	-3
COc1ccc(CCN(C)C2CCCN(C(=O)CCC(F)(F)F)C2)cc1OC (stereo not given)	21	.	.	.	.	.
COc1ccc(CN2C3CCCC2CC(NC(=O)Nc2cccc(C)c2)C3)cc1 (stereo not given)	-9	7	0.9	3	90*	3
O=C(NCc1ccc(F)cc1)c1ccc(N2CCc3ccccc32)c([N+](=O)[O-])c1	15	21	0.8	-11	92*	4
Oc1ccc(C[C@H]2CNC(=S)N2CC2CCCN2C[C@H](Cc2ccccc2)N2C[C@H](Cc3ccc(O)cc3)N(CC3CCCCCC3)C2=S)cc1 (stereo not given in full)	2	.	.	.	.	.
Cc1ccc(CNC(=O)C2CCN(c3nnc(N4CCCC4=O)s3)CC2)cc1	-17	.	.	.	.	.
O=C(CSc1nc2cc(Cl)ccc2o1)c1cccs1	26	22	0.8	-1	57*	-3
O=C1CC(N2C(=O)/C(=C/C=C/c3ccccc3)SC2=S)C(=O)N1c1ccccc1 (stereo not given)	-9	13	0.9	13	56*	1
CCNC(=S)N1CCN(S(=O)(=O)c2cccc(C(F)(F)F)c2)CC1	-18	3	1	10	-3	0
CCOC(=O)Cc1csc(NC(=O)CSc2nc(-c3ccccc3)c(C#N)c(=O)[nH]2)n1	-44	16	0.8	-4	-14	-1
CC(C)(C)c1ccc(C(=O)CC(Sc2ccc(Cl)cc2)C(=O)O)cc1 (stereo not given)	23	17	0.8	2	78*	0
O=C(CN1CCCCCCC1)N/N=C/c1ccc(F)cc1F	2	4	1	-2	61*	0
C#CCNC(=O)C1=C[C@H](C2CCCCC2)C[C@H](OCc2ccc(CO)cc2)O1	-5	6	0.9	10	10	-1
Cc1ccc(S(=O)(=O)/N=S(\C)CC2CC2(Cl)Cl)cc1 (stereo not given)	12	12	0.9	18	-6	-1
Cc1ccc(C)c(N(CC(=O)NCc2ccc3c(c2)OCO3)C(=O)CCC(=O)Nc2ccccn2)c1	-13	16	0.8	0	56*	2
COC(=O)C1=C(O)/C(=C\c2sccc2C)N=C1C	-12	4	1	10	54*	0
CC(=O)c1ccccc1NC(=O)CSc1nc2ccccc2c(=O)n1CCCN1CCOCC1	5	.	.	.	.	.
Cc1cc(NS(=O)(=O)c2ccc(NC(=O)c3cc(-c4ccccc4Cl)nc4ccccc34)cc2)no1	15	27	0.7	12	60*	0
CC(C)C[C@H](NC(=O)[C@H](Cc1ccccc1)n1c(=O)[nH]c2ccccc2c1=O)C(=O)N1CCC[C@H]1C(=O)O	-7	.	.	.	.	.
O=C(CNCc1ccc(Cl)cc1)Nc1ccc2c(c1)OCCO2	6	16	0.8	-1	-11	-2
COc1cccc(Nc2nnc(SCC(=O)Nc3sccc3C(N)=O)s2)c1	20	31	0.7	8	65*	-2
COc1ccc(C(=O)C2CCN(C(=O)Nc3ccccc3C)CC2)cc1	-7	.	.	.	.	.
CSc1cccc(NC(=S)N2CCCN(Cc3ccc(F)cc3)C2)c1	11	15	0.8	0	86*	0
SMILES	PfG6PD inh	Diaphorase inh	Diaph act CS	G6PDH CS	Lmaj promast	DTT redox prof
CNCC(C)COc1ccccc1OCc1ccccc1 (stereo not given)	3	-5	1	6	99*	0
Cc1ccccc1N1CCN(Cc2c[nH]c3ccccc23)CC1	6	10	0.9	4	71*	-1
COCCN1C(=O)C(=O)/C(=C(/O)c2ccc(S(=O)(=O)N3CCOCC3)cc2)C1c1ccc(C(C)C)cc1 (stereo not given)	.	17	0.8	-4	-9	2
O=C(CSc1nncs1)NC(=O)NC1CCCC1	-1	5	1	2	-9	0
C/C(=N/NC(=O)CNC(=O)c1cccs1)c1ccco1	-9	.	.	.	.	.
CCN(C(=O)CSc1nc2scc(-c3ccccc3)c2c(=O)n1N)C1CCS(=O)(=O)C1 (stereo not given)	-3	.	.	.	.	.
Cc1ccc2c(C)c(C(=O)N(Cc3cccs3)C3CCS(=O)(=O)C3)oc2c1 (stereo not given)	10	11	0.9	5	88*	0
Cc1cc(C)nc(/N=C(\N)Nc2cccc(OCc3ccccc3)c2)n1	7	.	.	.	.	.

Bioassay records deposited in PubChem BioAssay by several laboratories.
